High-throughput results deposited in PubChem BioAssay by several laboratories.
In the library only some 3.5% were active in any assay of this set; here they are far more common.
Yeast life ext: compounds extending yeast replicative lifespan, primary screen, S. cerevisiae, OD615; S. cerevisiae growth with nicotinamide; deaD strain in restrictive glucose medium; inhibition of the nicotinamide effect, % at 10 µM; 0.68% of 130,000 active; AID 775, 2007;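 active = inhibition above a set limit, placed 3 SD over the median of all compounds, cut at about 26% in these data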
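Test system: DeaD-strain S. cerevisiae / Buffer or medium: restrictive glucose medium / Also added: nicotinamide 1.5 mM / Doses: one concentration, 10 µM, DMSO 0.25% / Schedule: 48 h at 30 °C / Signal: OD615 measurement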
MT stabilizer: microtubule stabilizers in HeLa cells, primary screen, imaging, high-content imaging. AID 2205, 2009. HeLa tubulin immunostaining HCS, 24 h; share of cells brighter than vehicle mean+2SD. 0.83% of 200,000 active. % tubulin-high responders, % at 10 µM;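 active = plate Z-score above 3 for both tubulin-high and condensed-nucleus cell shares, with cell loss under 80%, at 10 µM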;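 also: anti alpha tubulin signal scored within the nucleus-defined area of each cell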
HMGR II inh: inhibitors of E. faecalis class II HMGR, primary screen, biochemical, Enterococcus faecalis | HMG-CoA reductase (Enterococcus faecalis, mvaE) | AID 1066, 2008 | 0.41% of 190,000 active | inhibition, % at 10 µM | purified E. faecalis HMGR, NADPH absorbance 340 nm kinetic;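 active = inhibition above a set limit, the median over all tested compounds plus 3 SD, cut at about 9.5% in these data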;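 also: enzyme runs in reverse so mevalonate oxidation gives rising NADPH absorbance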
bCat nuc transl: modulators of beta-catenin nuclear translocation, primary screen, imaging, HeLa cells, immunofluorescence, high-content; AID 1665, 2009; nuclear translocation activity, % at 5 µM; 0.3% of 190,000 active;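 active = nuclear translocation activity above 50% at 5 µM, with a well cell count of 50 or more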;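 also: per-cell ratio of nuclear to cytoplasmic median beta-catenin stain intensity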
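assay system = human HeLa cells, endogenous beta-catenin | times = compound treatment 24 h, 37°C, 5% CO2 | detection = Anti-beta-catenin immunofluorescence on PFA-fixed, Triton-permeabilized cells, DAPI nuclei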
BB579 growth dn: growth inhibitors of yeast BB579 in restrictive medium, primary screen, yeast lifespan-shortening project, S. cerevisiae; OD615, 48 h; inhibition, % at 10 µM; AID 804, 2007; 0.51% of 140,000 active;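 active = inhibition above a set limit, 3 SD over the mean compound inhibition, cut at about 44% in these data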
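Detection: OD615 turbidity measurement; Material: Saccharomyces cerevisiae DeaD strain BB579, replicative lifespan model yeast; Timing: 48 h exposure, 30 °C; Doses: single 10 µM dose; Medium: CSMM-D restrictive synthetic medium containing dextrose (glucose); Controls: amphotericin B at 10 µg/mL as positive control.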
RAM inhibit: inhibitors of the yeast RAM network, primary screen, dse1pr::URA3 reporter, 5-FOA selection | 1.8% of 190,000 active | inhibition, % at 50 µM | S. cerevisiae dse1pr::URA3 reporter, 5-FOA growth OD615, 2 d; analog-sensitive cbk1-as2 kinase mutant strain;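 active = inhibition above a set limit, 3 SD over mean compound inhibition, cut at about 8.4% in these data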;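 also: inhibition rescues growth on 5-FOA so higher OD means more RAM inhibition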
RAM efflux-def: 5-FOA growth of efflux-deficient control yeast, dose response, counter-screen for RAM network inhibitor project, S. cerevisiae, OD615; shares compounds with RAM inhibit; S. cerevisiae efflux-deficient reporter strain, 5-FOA growth OD615, 2 days; max inhibition, %; 1,200 tested, under 10 active; AID 1305, 2008; call rule not given here
Of the large screens only hits and unclear results are named; the others gave an inactive call (follow-up assays come after a bar, where shown).

COC(=O)c1cc(=O)n(CCc2ccccc2)c(=Nc2ccc(F)cc2)s1	RAM inhibit 11.5 | RAM efflux-def inactive
CC(C)CNC(=O)c1ccccc1NC(=O)c1ccc(CSc2ccccc2)cc1	RAM inhibit 18.0 | RAM efflux-def inactive
O=C(COC(=O)CNC(=O)c1ccc(Br)o1)Nc1ccccc1OC(F)F	none (no result: Yeast life ext, BB579 growth dn)
Cc1[nH]n(-c2ccccc2)c(=O)c1N=Nc1ccccc1	RAM inhibit 13 (no result: Yeast life ext, BB579 growth dn) | RAM efflux-def inactive
O=C(CSc1nc2ccccc2c(=O)n1-c1ccc(F)cc1)NCc1ccco1	none
NS(=O)(=O)c1cccc(NC(=O)COC(=O)/C(=C/c2cccs2)c2cccs2)c1	none
CCOC(=O)CNc1ncc(C(F)(F)F)cc1Cl	none (no result: Yeast life ext, BB579 growth dn)
Cc1cccc(Nc2nc(NCc3ccco3)c3ccccc3n2)c1	RAM inhibit 16 | RAM efflux-def inactive
Cn1c(SCC(=O)N2CCc3ccccc32)nnc1-c1ccc(S(=O)(=O)N2CCCC2)cc1	RAM inhibit 11.7 | RAM efflux-def inactive
CC(=O)Nc1cccc(-c2nc3ccccc3s2)c1	none (no result: Yeast life ext, BB579 growth dn)
O=C(NCCn1cc(SCc2ccc(F)cc2)c2ccccc21)c1ccccc1F	RAM inhibit 13 | RAM efflux-def inactive
O=C(NCCC1=CCCCC1)c1ccc(Cl)cc1	none (no result: Yeast life ext, BB579 growth dn)
Cc1noc(NS(=O)(=O)c2ccc(N/C=C\C(=O)c3ccncc3)cc2)c1C	none (no result: bCat nuc transl)
S=C(c1ccc(-c2cc(Cl)ccc2Cl)o1)N1CCCCC1	RAM inhibit 12 (no result: bCat nuc transl) | RAM efflux-def inactive
NNC(=O)CCc1nc2ccccc2[nH]1	none (no result: Yeast life ext, BB579 growth dn)
COc1ccc(C(=O)OCC(=O)c2ccc(C3CCCCC3)cc2)cc1	RAM inhibit 11.4 | RAM efflux-def inactive
CN(C)c1nc(OCCOC(=O)COc2ccc(Cl)cc2Cl)nc(N(C)C)n1	none
Cc1ccc(Cl)cc1NC(=S)N(CCN(C)C)C(C)c1ccccn1 (stereo not drawn)	none (no result: Yeast life ext, BB579 growth dn)
Cc1cccc(NC(=O)/C(C#N)=C/c2ccc(Sc3ccccc3)o2)c1C	RAM inhibit 14.2 | RAM efflux-def inactive
CC1=C(C(=O)Nc2ccc(F)cc2)C(c2ccc(C)o2)C2=C(CC(C)(C)CC2=O)N1 (stereo not drawn)	none
C=CCN1C(=O)/C(=C/C=C2/N(CC)c3ccc(S(=O)(=O)N(C)C)cc3N2CC)SC1=S	none (no result: Yeast life ext, BB579 growth dn)
Cc1ccc(S(=O)(=O)CC(=O)Nc2ccc(S(=O)(=O)Nc3onc(C)c3C)cc2)cc1	none
Cc1ccc(S(=O)(=O)c2c(CO)c(-c3ccccc3)nn2C)cc1	RAM inhibit 13.6 (no result: Yeast life ext, BB579 growth dn) | RAM efflux-def inactive
O=C(Nc1ccccc1-c1nnc(SCc2ccccc2Cl)o1)c1ccccc1	RAM inhibit 11.7 | RAM efflux-def inactive
COc1cccc(NC(=S)NCCC(c2ccccc2)c2ccccc2)c1	RAM inhibit 12 | RAM efflux-def inactive
CCNC(=O)CSc1nnc(-c2ccccc2Br)n1-c1cccc(C(F)(F)F)c1	RAM inhibit 11.9 | RAM efflux-def inactive
CCCCc1ccc(/C=C2\C(=O)c3ccccc3C(O)=C2C(=O)OCC)cc1	RAM inhibit 13.6 | RAM efflux-def inactive
CN(CCOc1ccccc1)S(=O)(=O)c1ccc2oc3ccccc3c2c1	RAM inhibit 15 | RAM efflux-def inactive
Cc1ccc(C(=O)n2nc(-c3ccccc3)nc2NCc2ccco2)cc1	RAM inhibit 13 | RAM efflux-def inactive
Cc1nnc(SCC(=O)NNC(=O)c2ccc(Br)cc2)n1C	none (no result: Yeast life ext, BB579 growth dn)
